Series [1] concerns the target T1, Human rhinovirus A protease (Human rhinovirus sp., UniProt Q4U254).
T1 sequence (Q4U254 whole entry): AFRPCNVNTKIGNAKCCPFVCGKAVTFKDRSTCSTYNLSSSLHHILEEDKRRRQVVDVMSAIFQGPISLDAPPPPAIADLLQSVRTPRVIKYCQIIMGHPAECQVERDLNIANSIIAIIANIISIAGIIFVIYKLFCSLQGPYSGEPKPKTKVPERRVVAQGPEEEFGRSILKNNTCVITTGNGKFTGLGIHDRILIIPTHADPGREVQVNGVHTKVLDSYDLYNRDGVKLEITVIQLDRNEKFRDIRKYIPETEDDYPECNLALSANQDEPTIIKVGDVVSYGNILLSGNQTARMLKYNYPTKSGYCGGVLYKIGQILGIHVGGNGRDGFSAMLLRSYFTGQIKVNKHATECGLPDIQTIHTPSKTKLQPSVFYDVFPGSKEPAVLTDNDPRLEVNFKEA
The experiment in a line: Inhibition of HRV Protease 3CP (serotype 14). The arrangement: species or system Rhinovirus B.

The target in series [2] is T2, Human rhinovirus A protease (Human rhinovirus sp.) (UniProt Q4U254).
T2 sequence (whole entry): T1 sequence (Q4U254 whole entry)
The experiment in a line: (§1) cytotoxicity against HRV Protease 3CP (serotype 14).

In series [3] the target is T2, Human rhinovirus A protease (Human rhinovirus sp.). The experiment in a line: cytotoxicity against Human Rhinovirus Protease 3C (serotype 14).
Series [4] has the same target. The series can be described thus: cytotoxicity against HRV Protease 3CP (serotype 14),. It is filed as functional.
Series [5] shares this target. The experiment in a line: Inhibitory activity against Human Rhinovirus Protease 3C (serotype 14). The settings on record: Rhinovirus B.
For series [6] the target is unchanged. The series can be described thus: cytotoxicity against HRV Protease 3CP (serotype 1A),. Format: functional.
For series [7] the target is unchanged. The experiment in a line: cytotoxicity against HRV Protease 3CP (serotype 10),. Format: functional.
The target is the same in series [8]. The description is as §1. Format: functional.
The nature of series [9]: AUC value after 15 mg/kg iv dose in Dogs. It is filed as ADME, organism-based, Canis lupus familiaris. To be noted: dog, plasma. Also noted: dose 15 mg/kg, route intravenous. In a few lines:
(§2)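 Dogs (n = 3) received the compound iv or orally in 80:20 propylene glycol:water at 15.0 mg/mL. Blood was sampled periodically for up to 24 h. Plasma levels were measured by LC-MS (detection limit 5 ng/mL). Parameters came from noncompartmental analysis of each animal's concentration–time data.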

Series [10] can be described thus: Tmax value after 30 mg/kg po dose in Dogs. Also noted: dose 30 mg/kg, route oral. It is filed as ADME, organism-based, Canis lupus familiaris. To be noted: dog, in vivo. The method in brief: as §2
The species entered for series [11] is Homo sapiens. The experiment in a line: Half life upon exposure to human plasma.
Series [12] has as its target T2, Human rhinovirus A protease (Human rhinovirus sp.). The series can be described thus: cytotoxicity against HRV Protease 3CP (serotype 39). Format: functional.
Series [13] shares this target. The experiment in a line: cytotoxicity against HRV Protease 3CP (serotype 1A). Format: functional.
Series [14] in a line: Half life period after 30 mg/kg po dose in Dogs. Format: ADME, organism-based, Canis lupus familiaris. The arrangement: dose 30 mg/kg, route oral. The settings on record: dog, in vivo. The method in brief:
as §2

Series [15] deals with T2, Human rhinovirus A protease (Human rhinovirus sp.). The series can be described thus: cytotoxicity against HRV Protease 3CP (serotype 9). It is filed as functional.
Series [16] shares this target. The series can be described thus: cytotoxicity against HRV Protease 3CP (serotype 3). It is filed as functional.
Series [17] is described as follows: Plasma clearance after 15 mg/kg iv dose in Dogs. It is filed as ADME, organism-based, Canis lupus familiaris. Also noted: dose 15 mg/kg, route intravenous. The settings on record: dog. The method in brief:
as §2

For series [18], the target named is T2, Human rhinovirus A protease (Human rhinovirus sp.). The series can be described thus: cytotoxicity against HRV Protease 3CP (serotype 2). It is filed as functional.
For series [19] the target is unchanged. The experiment in a line: cytotoxicity against HRV Protease 3CP (serotype 23). It is filed as functional.
For series [20] the target is unchanged. The experiment in a line: cytotoxicity against HRV Protease 3CP (serotype 78). Format: functional.
The target is the same in series [21]. The experiment in a line: cytotoxicity against HRV Protease 3CP (serotype 16). It is filed as functional.
For series [22] the target is unchanged. The series can be described thus: cytotoxicity against HRV Protease 3CP (serotype 25). It is filed as functional.
Series [23] has the same target. The series can be described thus: cytotoxicity against HRV Protease 3CP (serotype Hanks). Format: functional.
Series [24] concerns Canis familiaris. The experiment in a line: Volume distribution after 30 mg/kg po dose in Dogs. It is filed as ADME, organism-based, Canis lupus familiaris. Also noted: dose 30 mg/kg, route oral. The settings on record: dog, in vivo. The method in brief:
as §2

Series [25] in a line: Half life period after 15 mg/kg iv dose in Dogs. Format: ADME, organism-based, Canis lupus familiaris. Also noted: dose 15 mg/kg, route intravenous. The settings on record: dog, in vivo. The method in brief: as §2
Series [26] in a line: Plasma clearance after 30 mg/kg po dose in Dogs. Format: ADME, organism-based, Canis lupus familiaris. Also noted: dose 30 mg/kg, route oral. The settings on record: dog. In a few lines:
as §2

Series [27] addresses T2, Human rhinovirus A protease (Human rhinovirus sp.). The series can be described thus: cytotoxicity against HRV Protease 3CP (serotype 19). It is filed as functional.
Series [28] is described as follows: Cmax value after 30 mg/kg po dose in Dogs. To be noted: dog, in vivo. It is filed as ADME, organism-based, Canis lupus familiaris. The arrangement: dose 30 mg/kg, route oral. The method in brief:
as §2

The target in series [29] is T2, Human rhinovirus A protease (Human rhinovirus sp.). The series can be described thus: cytotoxicity against HRV Protease 3CP (serotype 11). Format: functional.
Series [30] in a line: Oral bioavailability after 30 mg/kg po dose in Dogs. The settings on record: dog, in vivo. It is filed as ADME, organism-based, Canis lupus familiaris. The method in brief:
as §2

The species named for series [31] is Homo sapiens. The series can be described thus: Loss of compound (%metabolized) after 30 min exposure to human liver microsomes. The settings on record: read-out: Metabolism. (In general: Liver microsomes are a subcellular fraction often used to study metabolism.)
Series [32] can be described thus: AUC value after 30 mg/kg po dose in Dogs. It is filed as ADME, organism-based, Canis lupus familiaris. The arrangement: dose 30 mg/kg, route oral. The settings on record: dog, plasma. In a few lines:
as §2

Series [33] concerns the target T2, Human rhinovirus A protease (Human rhinovirus sp.). The series can be described thus: cytotoxicity against HRV Protease 3CP (serotype 10). Format: functional.
Series [34] in a line: Tmax value after 15 mg/kg iv dose in Dogs. Format: ADME, organism-based, Canis lupus familiaris. Also noted: dose 15 mg/kg, route intravenous. To be noted: dog, in vivo. The method in brief:
as §2

The target in series [35] is T2, Human rhinovirus A protease (Human rhinovirus sp.). The series can be described thus: cytotoxicity against HRV Protease 3CP (serotype 13). Format: functional.
The nature of series [36]: Volume distribution after 15 mg/kg iv dose in Dogs. It is filed as ADME, organism-based, Canis lupus familiaris. The settings on record: dog, in vivo, read-out: V. The arrangement: dose 15 mg/kg, route intravenous. In a few lines: as §2
Series [37] can be described thus: Cmax value after 15 mg/kg iv dose in Dogs. Format: ADME, organism-based, Canis lupus familiaris. Also noted: dose 15 mg/kg, route intravenous. The settings on record: dog, in vivo. In a few lines:
as §2

Molecules are shown by their SMILES.

With `CCOC(=O)/C=C/[C@H](CCC(N)=O)NC(=O)Cn1cccc(NC(=O)OCc2ccccc2)c1=O`, the half-maximal effective concentration (EC50) (in general, the concentration giving half of the maximal effect) in series [1] is above 10 µM. For the same molecule, the CC50 – broadly, the concentration at which the toxic effect on the cells reaches its halfway point – in series [2] is above 10 µM.

Consider `CCOC(=O)/C=C/[C@H](CCC(N)=O)NC(=O)[C@H](Cc1ccccc1)NC(=O)[C@H](CC(C)C)NC(=O)OCc1ccccc1`, for which the CC50 in series [3] is above 320 µM.

In turn, `CCOC(=O)/C=C/[C@H](CCC(N)=O)NC(=O)[C@H](Cc1ccc(F)cc1)n1cccc(NC(=O)OCc2ccccc2)c1=O` registered an EC50 in series [1] of 0.014 µM. Further, the figures for the half-maximal cytotoxic concentration (CC50) in [4], in series [6] and in series [7] were above 320 µM, above 10 µM and above 10 µM, respectively. The molecule further showed a K obs / 1 in series [5] of 81400 M⁻¹ s⁻¹.

With `CCOC(=O)/C=C/[C@H](C[C@@H]1CCNC1=O)NC(=O)[C@H](Cc1ccccc1)n1cccc(NC(=O)OCc2ccccc2)c1=O`, in [5], the K obs / 1 is 380000 M⁻¹ s⁻¹. Further, the CC50 in series [8] is above 1 µM.

Take `CCOC(=O)/C=C/[C@H](CCC(N)=O)NC(=O)[C@H](Cc1ccccc1)n1ccc(C)c(NC(=O)c2cc(C)on2)c1=O`: the K obs / 1 in [5] came to 116000 M⁻¹ s⁻¹.

The molecule `CCOC(=O)/C=C/[C@H](CCC(N)=O)NC(=O)[C@H](Cc1ccccc1)n1cccc(NC(=O)C2CCCO2)c1=O` (some centres undefined) displayed an EC50 in series [1] of 1.78 µM. The 50% cytotoxic concentration (CC50) in [2] was above 10 µM. This molecule also gave a K obs / 1 in [5] of 3750 M⁻¹ s⁻¹.

As to `CCOC(=O)/C=C/[C@H](CCC(N)=O)NC(=O)[C@H](Cc1ccccc1)n1cccc(NC(=O)c2cc(Cl)on2)c1=O`, it took 0.024 µM to reach a half-maximal effect in series [1] (EC50). The molecule also showed a half-maximal cytotoxic concentration (CC50) in [2] above 10 µM. The molecule further displayed a K obs / 1 in [5] of 134000 M⁻¹ s⁻¹.

Consider `CCOC(=O)c1ccc(OCCC2CCN(c3ccc(C)nn3)CC2)cc1` [PIRODAVIR], for which, in [1], the midpoint of the response, the EC50, lay at 0.044 µM. Also, in [2], the CC50 is above 10 µM.

`Cc1cc(CCCOc2c(C)cc(-c3noc(C(F)(F)F)n3)cc2C)on1` [PLECONARIL]: a half-maximal effect in series [1] (EC50) was put at 0.058 µM. The molecule further displayed a CC50 in series [2] above 10 µM.

Turning to `Cc1cc(C(=O)Nc2cccn([C@@H](Cc3ccc(F)c(F)c3)C(=O)N[C@H](/C=C/C(=O)OC(C)C)C[C@@H]3CCNC3=O)c2=O)no1`, the results for the AUC in series [9] and in series [32] were 17100 ng·h/mL and 16300 ng·h/mL, respectively. For the same molecule, the time to peak (Tmax) (usually the time from dosing to the highest level) in series [10] was 1.17 h; in series [34], 4 min. In addition, the half-life – broadly, the time needed for the level to fall by half in the phase considered – is 9.7 h in series [11], 3.4 h in series [14] and 3.23 h in series [25]. In addition, the CC50 in series [12], in series [13], in series [15], in series [16], in series [18] and in series [19] was above 10 µM throughout. The CC50 in series [20], in series [21], in series [22], in series [23], in series [27] and in series [29] was above 10 µM in each case. The CC50 in [33], in series [35] and in series [8] was above 10 µM each time. Further, the clearance (commonly the volume of plasma or blood freed of the substance per unit of time) in series [17] is 14.7 mL/min/kg. Further, the V in [24] was 9.6 L/kg. For the same molecule, the CL/F (commonly clearance divided by bioavailability, as obtained after extravascular dosing) in series [26] stood at 33 mL/min/kg. Besides, the highest concentration (Cmax) (commonly the peak of the concentration-time curve) in [28] was 3500 ng/mL; in series [37], 10600 ng/mL. Further, the bioavailability (commonly dose-corrected exposure relative to a reference, in per cent) in series [30] was determined as 48%. In [31], the metabolised at 0.5 h was determined as 55%. Also, the Vd in series [36] turned out to be 4.2 L/kg.

Turning to `CCOC(=O)/C=C/[C@H](CCC(N)=O)NC(=O)[C@H](Cc1ccccc1)n1cccc(NC(=O)c2cc(C)on2)c1=O`, a half-maximal response in series [1] (EC50) required 0.016 µM. The molecule further gave a CC50 in series [2] above 10 µM. The K obs / 1 in [5] turned out to be 329000 M⁻¹ s⁻¹.

These data come from ChEMBL document CHEMBL1135913, “Structure-based design, synthesis, and biological evaluation of irreversible human rhinovirus 3C protease inhibitors. 6. Structure-activity studies of orally bioavailable, 2-pyridone-containing peptidomimetics” (J Med Chem, 2002).
